# IDE inh = cellular human IDE inhibition. AID 434962. inhibition, % at 5.59 µM. 0.41% of 320,000 active. HEK cells, FAbetaB cleavage, fluorescence polarization;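 active = percent inhibition above the average of all tested compounds plus 3 SD, set per screening campaign, cut at about 16% in these data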;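 note: IDE supplied by intact live HEK cells; FP after avidin binding of uncleaved biotin substrate so inhibition keeps polarization high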
# IDE act = boosts human insulin-degrading enzyme activity in HEK cells. 0.073% of 340,000 active. AID 493087. P14735. FAbeta-B cleavage, fluorescence polarization; 0% vehicle, 100% cell-free pure enzyme wells. activation, % at 5.96 µM;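 active = activation above the mean of all tested compounds plus 3 SD, set per screening campaign, cut at about 17% in these data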
# Rpn11 inh = blocks the human proteasome subunit Rpn11; 0.59% of 360,000 active; inhibition, % at 20 µM; human 26S proteasome, Ub4-pepOG fluorescence polarization; 20S core pre-blocked with epoxomicin; AID 588493;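 active = inhibition at 20 µM, scaled to each plate's controls, above about 33%, limit read from the data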
# Target sequence (O00487 whole entry, looked up): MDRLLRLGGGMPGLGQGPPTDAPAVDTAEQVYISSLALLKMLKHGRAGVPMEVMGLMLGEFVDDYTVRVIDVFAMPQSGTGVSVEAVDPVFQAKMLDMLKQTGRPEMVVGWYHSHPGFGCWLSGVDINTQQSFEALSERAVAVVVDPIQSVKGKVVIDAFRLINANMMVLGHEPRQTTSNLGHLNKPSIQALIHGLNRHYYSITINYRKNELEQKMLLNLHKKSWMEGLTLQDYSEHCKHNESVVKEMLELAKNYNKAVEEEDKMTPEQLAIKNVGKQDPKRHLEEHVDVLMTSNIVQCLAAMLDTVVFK
# CSN inh = inhibitors of human CSN-mediated cullin deneddylation; inhibition, % at 12.5 µM; Purified CSN, SCF-Nedd8-OG deneddylation, fluorescence polarization; 0.38% of 360,000 active;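 active = pattern-corrected inhibition above about 35%, with an unprinted fluorescence ratio check between 0.5 and 1.5, limit read from the data, passing the limit was not always enough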
# Target sequence (Q92905 whole entry, looked up, one chain of several): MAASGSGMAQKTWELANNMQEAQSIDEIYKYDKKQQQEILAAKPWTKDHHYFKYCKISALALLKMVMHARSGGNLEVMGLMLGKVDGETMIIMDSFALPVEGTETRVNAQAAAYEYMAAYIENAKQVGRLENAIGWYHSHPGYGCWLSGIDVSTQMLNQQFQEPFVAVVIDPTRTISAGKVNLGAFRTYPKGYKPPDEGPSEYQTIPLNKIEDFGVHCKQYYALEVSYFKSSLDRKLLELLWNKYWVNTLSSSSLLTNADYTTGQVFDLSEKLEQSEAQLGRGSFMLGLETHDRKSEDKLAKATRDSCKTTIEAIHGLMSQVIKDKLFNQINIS
#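 Material: purified human Csn5 enzyme expressed in HEK293T cells / Medium: Tris buffer pH 7.5, NaCl, DTT, Tween-20, trehalose, ovalbumin / Compound dosing: 12.5 µM single point / Schedule: 90 min incubation of compound, enzyme and substrate at room temperature / Signal: fluorescence polarization of the substrate / Control set: no-enzyme wells high, enzyme-with-substrate wells low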
# HNF4A DNA FP = change in binding of human HNF4 alpha to DNA | 0.3% of 360,000 active | activity change, % at 10 µM | AID 1224865 | P41235 | HNF4a-FITC DNA binding, fluorescence polarization, 1 h; in the data active = activity change above about 30%, passing the limit was not always enough
# TPT1 inh = inhibitors of Candida albicans tRNA 2'-phosphotransferase TPT1 | recombinant caTPT1, FP RNA substrate dephosphorylation | inhibition, % at 5 µM | 0.81% of 300,000 active | AID 1962;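 active = inhibition above the mean of all tested compounds plus 3 SD, set per screening campaign, cut at about 24% in these data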
# Rpn11 inh conf = confirmation of human proteasome Rpn11 inhibitors | shares compounds with Rpn11 inh | purified human 26S proteasome, Ub4-pepOG fluorescence polarization; proteasome pretreated with epoxomicin | inhibition, % at 20 µM | 29% of 1,900 active
# MMP-2 counter = blocks human MMP-2, flagging nonselective RPN11 hits; shares compounds with Rpn11 inh; recombinant MMP-2, FRET peptide cleavage fluorescence; inhibition, % at 20 µM; 4% of 1,900 active; AID 602330;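 note: human MMP-2 activated beforehand with APMA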
# Thrombin FP = blocks bovine thrombin, flagging nonselective RPN11 hits | 13% of 1,900 active | inhibition, % at 20 µM | AID 602333 | shares compounds with Rpn11 inh | bovine thrombin cleavage of Ub4-pepOG, fluorescence polarization;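 active = mean inhibition at least 40% at 20 µM, or signal 3 deviations below plate average, so some actives read negative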
# Hits are given with their value; - = inactive; . = no result given; + = active, no number. In the library only some 1.7% were active in any assay of this set; here they are far more common. Cut-off read from the data, not from the text of the source, unless noted: active = inhibition above about 40%; inactive = the rest.
SMILES,IDE inh,IDE act,Rpn11 inh,CSN inh,HNF4A DNA FP,TPT1 inh,Rpn11 inh conf,MMP-2 counter,Thrombin FP
COc1ccc(C(=O)N(C)CCOc2ccc(Cl)cc2)cc1S(=O)(=O)N1CCCC1,.,.,-,-,-,.,.,.,.
Cc1ccc(SCCc2cc[n+](CC(=O)c3ccccc3)cc2)cc1,-,-,38,-,-,-,-,-,-
CCc1ccccc1CC1CN(Cc2ccccc2)Cc2ccccc2N1c1ccc(OC)cc1 (stereo not given),.,.,.,-,-,.,.,.,.
CN(C)c1ccc(/C=N/NC(=O)c2nnn(-c3nonc3N)c2COc2ccc(F)cc2)cc1,-,-,138,-,-,-,-,-,-
C=CC(=O)Nc1cccc(CN2C(=O)N(c3cc(OC)cc(OC)c3)Cc3cnc(NCCCCN(CC)CC)nc32)c1,.,-,-,-,-,.,.,.,.
Clc1ccc(OCCSCc2nc3ccccc3[nH]2)cc1,-,-,44,-,-,-,-,-,-
COCCNc1nc2c(-c3cccc(C(F)(F)F)c3)nnn2c2ccccc12,-,-,-,-,-,-,.,.,.
Cc1ccc(-n2cccc2/C=C2/C(=N)N3C(=NC2=O)SN=C3S(C)(=O)=O)cc1,-,-,61,-,-,-,63,-,-
Cc1ccc([C@H]2C[C@H](O)[C@@H](n3cc(COC(=O)c4ccccc4)nn3)CN2C(=O)c2cccs2)cc1,.,.,-,-,-,.,.,.,.
Cc1ccc2nc(SCC(=O)c3c(N)n(C)c(=O)n(C)c3=O)[nH]c2c1,-,-,44,-,-,-,-,-,-
Cc1cccc(N2CCN(S(=O)(=O)c3cc4c(cc3Cl)NC(=O)CO4)CC2)c1C,-,-,44,-,-,-,-,-,-
COc1ccc(CCNC(=O)CN(C2CCCCC2)S(C)(=O)=O)cc1,-,-,114,-,-,-,-,-,-
Cc1noc(C)c1S(=O)(=O)NC(=O)C1(C)CCN1C(=O)CC(c1ccccc1)c1ccccc1 (stereo not given),.,.,-,-,-,.,.,.,.
O=c1[nH]c(/C=C/c2ccccc2Cl)nc2ccccc12,-,-,75,-,79,-,-,-,-
Cc1ccc(OCC(=O)N2CCc3ccccc3C2)c(C)c1,-,-,-,-,-,-,.,.,.
CC1=C(C(=O)Nc2ccccc2Cl)C(c2ccc(N(C)C)cc2)NC(=O)N1 (stereo not given),-,-,64,-,-,-,-,-,-
CCCOc1ccc(-c2nnn(CC(=O)c3c[nH]c4ccccc34)n2)cc1,-,-,50,-,-,-,-,-,-
COC(=O)C1=C(C)N(Cc2ccccc2)C(=NCC(C)C)N[C@H]1c1cccc(C(F)(F)F)c1,-,-,-,-,-,.,.,.,.
C#CCOCCOCCOCCNc1nc(N2CCN(C(=O)CCCCCCCCCCNC(=O)[C@H]([C@@H](C)CC)n3cc(CCCCCN)nn3)CC2)nc(N2CCN(C(=O)CCCCCCCCCCNC(=O)[C@@H]([C@H](C)CC)n3cc(CCCCCN)nn3)CC2)n1,-,.,.,.,.,-,.,.,.
CCn1c(=O)cc(C(F)(F)F)[nH]c1=S,-,-,53,-,-,-,-,-,-
Cc1cccc(C)c1NC(=O)/C(C#N)=C/c1ccc(-c2ccc(C(=O)O)cc2)o1,-,-,-,-,-,-,.,.,.
CC(c1nc2ccccc2[nH]1)n1c(=O)c(-c2ccco2)nc2ccccc21 (stereo not given),.,.,.,-,-,.,.,.,.
CCOC(=O)CCC(=O)N1CCOCCOCCOCC1,-,-,-,-,-,-,.,.,.
S=c1[nH]nc(-c2cc(-c3ccccc3)n[nH]2)n1/N=C/c1c(Cl)cccc1Cl,-,-,47,46,-,-,87,45,52
CS(=O)(=O)C1=NSC2=NC(=O)/C(=C\c3ccc(OC(=O)c4ccco4)c(Br)c3)C(=N)N21,-,-,71,-,35,-,-,-,-
SMILES,IDE inh,IDE act,Rpn11 inh,CSN inh,HNF4A DNA FP,TPT1 inh,Rpn11 inh conf,MMP-2 counter,Thrombin FP
CCCCCCCCN1C(=O)[C@H](CC(=O)N2CCOCC2)C[C@@]2(C(=O)OC)CC(C)(C)CC=C12,.,.,.,-,-,.,.,.,.
COc1ccc2ccccc2c1/C=N/NC(=S)NCCN1CCOCC1,-,-,-,-,-,-,.,.,.
C[C@@H]1CN([C@@H](C)CO)C(=O)CCCn2nncc2CO[C@@H]1CN(C)S(=O)(=O)c1ccccc1,.,.,-,-,-,.,.,.,.
C[C@@H]1CN([C@H](C)CO)S(=O)(=O)c2ccc(Br)cc2O[C@H]1CN(C)C(=O)C1CC1,.,.,-,-,-,.,.,.,.
COc1ccc(Cn2c(C)nc3c(c2=O)c2nc4ccccc4nc2n3Cc2ccco2)cc1,.,-,+,45,-,.,-,-,-
CC(=O)N1CCN(c2ccc(NC(=O)c3cccc(OCc4ccccc4)c3)cc2)CC1,-,-,82,-,-,-,-,-,-
Brc1ccccc1C1CC(c2ccccc2)=Nc2ccccc2N1 (stereo not given),-,-,41,-,-,-,-,-,-
N#C/C(=C/c1ccc(N2CCOCC2)o1)C(=O)Nc1ccccc1,.,-,.,-,-,.,.,.,.
COc1ccccc1NC(=O)Nc1nc(CC(=O)Nc2cc(F)ccc2F)cs1,-,-,46,-,-,-,-,-,-
Cc1ccsc1/C=N/n1c(-c2cc(-c3ccccc3)n[nH]2)n[nH]c1=S,-,-,53,-,-,-,100,-,-
O=C1N=C(N2CCOCC2)S/C1=C/c1ccc(-c2ccccc2Cl)o1,-,-,-,-,-,-,.,.,.
O=[N+]([O-])c1cc(C(F)(F)F)ccc1NCCOc1ccccc1,-,-,-,-,-,-,.,.,.
CCCC(=O)N(Cc1cc2cc(OC)ccc2[nH]c1=O)c1ccccc1OC,.,.,-,-,-,.,.,.,.
COc1ccc(Cn2c(-c3ccco3)nc3c(c(=O)c4ccccc4n3C)c2=O)cc1,-,-,+,-,-,-,-,-,42
CCN1C(=O)c2cccc3c(NC(=O)c4ccc(S(=O)(=O)N5CCOCC5)cc4)ccc1c23,-,-,75,-,-,-,-,-,-
NC1=NC(=O)/C(=C/c2ccc(-c3ccc(S(N)(=O)=O)cc3)o2)S1,-,-,78,-,-,-,89,46,42
C=CCn1c(SCC(=O)Nc2ccc(-c3nc4ccc(C)cc4s3)cc2)nnc1-c1ccccc1,-,-,64,-,-,-,81,-,-
COCCCn1cnnc1SCc1nc2sc(C(C)=O)c(C)c2c(=O)[nH]1,-,-,51,-,-,-,-,-,-
CS(=O)(=O)C1=NSC2=NC(=O)/C(=C\c3cccn3-c3ccccc3Cl)C(=N)N21,-,-,59,-,-,-,79,-,-
